Experimental data published in ChEMBL document CHEMBL5154717, “Identification of thiophene-benzenesulfonamide derivatives for the treatment of multidrug-resistant tuberculosis” (Eur J Med Chem, 2022).
Values after ≈ are worked out from the molar mass of the structure shown.

What was measured:
[1] = Cytotoxicity against mouse J774.A1 cells measured by MTT assay; assay type: toxicity, cell-based
In short: (§1)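 Vero, HepG2 and mouse J774A.1 cells grown in RPMI 1640 with 10% FBS. MTT read-out in 96-well format.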

[2] = system: Mycobacterium tuberculosis; assay: Antimycobacterial activity against Mycobacterium tuberculosis H37Rv measured by MABA assay; assay type: functional
In short: (§2)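 Microplate Alamar Blue assay against replicating M. tuberculosis H37Rv or clinical isolates. MIC is the lowest concentration giving ≥90% reduction in fluorescence relative to the mean of replicate bacterium-only controls.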

[3] = system: Mycobacterium tuberculosis; assay: Antimycobacterial activity against Mycobacterium tuberculosis 14862 clinical isolate measured by MABA assay; assay type: functional; in short: as §2
[4] = system: Mycobacterium tuberculosis; assay: Antimycobacterial activity against Mycobacterium tuberculosis 13946 clinical isolate measured by MABA assay; assay type: functional; in short: as §2
[5] = Cytotoxicity against African green monkey Vero cells measured by MTT assay; assay type: toxicity, cell-based; conditions: African green monkey (Chlorocebus sabaeus); in short: as §1
[6] = target: Voltage-gated inwardly rectifying potassium channel KCNH2 (Homo sapiens, UniProt Q12809); assay: Inhibition of hERG; assay type: toxicity
In short: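 Electrophysiological recording of hERG current at 30, 10, 3.0, 1.0 and 0.3 µM, run in duplicate for IC50.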

[7] = Selectivity index, Ratio of IC50 for Vero cells over MIC for Mycobacterium tuberculosis H37Rv; assay type: toxicity; conditions: monkey
[8] = Cytotoxicity against human HepG2 cells measured by MTT assay; assay type: toxicity, cell-based; in short: as §1
[9] = Metabolic stability in human hepatocytes assessed as compound remaining at 1 uM measured by LC-MS/MS analysis; assay type: ADME, cell-based, Hepatocyte; conditions: read-out: Stability
In short: (§3)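 Compound at 1 µM with hepatocytes at 1 million cells/mL final; human hepatocytes are mixed donor, mouse are male. Incubated at 37 °C in CO2 at ~100 rpm. Sampled at 0, 15, 30, 60, 90 and 120 min, quenched in ice-cold ACN/MeOH with internal standard. Parent remaining measured by LC-MS/MS.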

[10] = target: T1, Decaprenylphosphoryl-beta-D-ribose oxidase (Mycobacterium tuberculosis (strain ATCC 25618 / H37Rv), UniProt P9WJF1); assay: Inhibition of recombinant Mycobacterium tuberculosis DprE1 measured by resazurin dye based assay
T1 sequence (P9WJF1 whole entry): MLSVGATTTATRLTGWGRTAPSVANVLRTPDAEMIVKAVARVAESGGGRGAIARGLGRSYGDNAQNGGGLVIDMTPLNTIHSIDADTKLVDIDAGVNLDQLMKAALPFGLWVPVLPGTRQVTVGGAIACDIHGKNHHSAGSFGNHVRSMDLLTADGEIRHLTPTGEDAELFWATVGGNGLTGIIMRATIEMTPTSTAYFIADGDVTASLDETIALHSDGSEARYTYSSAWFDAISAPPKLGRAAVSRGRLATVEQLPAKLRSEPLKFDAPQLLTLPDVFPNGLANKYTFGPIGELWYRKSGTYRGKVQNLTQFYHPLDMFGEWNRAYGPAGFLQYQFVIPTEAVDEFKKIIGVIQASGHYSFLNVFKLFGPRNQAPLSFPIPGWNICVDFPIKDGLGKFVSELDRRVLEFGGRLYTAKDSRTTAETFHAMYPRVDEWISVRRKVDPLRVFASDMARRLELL
In short: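 Resazurin-coupled fluorescence assay at 30 °C. Buffer: 50 mM HEPES pH 7.5, 100 mM NaCl, 1.5% DMSO, 100 µM Tween-20, 50 µM resazurin, 2 µM FAD. DprE1 at 1 µM with 1 mM FPR across inhibitor concentrations. Resorufin read at ex 530/em 595 nm. IC50 from initial velocities plotted against inhibitor concentration.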

[11] = Metabolic stability in mouse hepatocytes assessed as half-life at 1 uM measured by LC-MS/MS analysis; assay type: ADME, cell-based, Hepatocyte; in short: as §3
[12] = Metabolic stability in mouse hepatocytes assessed as compound remaining at 1 uM measured by LC-MS/MS analysis; assay type: ADME, cell-based, Hepatocyte; conditions: read-out: Stability; in short: as §3
[13] = Metabolic stability in human hepatocytes assessed as half-life at 1 uM measured by LC-MS/MS analysis; assay type: ADME, cell-based, Hepatocyte; in short: as §3
[14] = system: J774.A1; assay: Antimycobacterial activity against Mycobacterium tuberculosis H37Rv infected in mouse J774.A1 cells assessed as change in log10 CFU at 5 ug/ml; assay type: functional; conditions: dose 5 µg/ml
In short: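 Mouse J774A.1 macrophages infected with M. tuberculosis H37Rv, test compound at final 10 or 5 µg/mL. Read-out is intracellular log10 CFU; Δlog10 CFU = untreated minus treated. Triplicates in at least three separate experiments.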

Sequence of Voltage-gated inwardly rectifying potassium channel KCNH2 (Q12809 whole entry): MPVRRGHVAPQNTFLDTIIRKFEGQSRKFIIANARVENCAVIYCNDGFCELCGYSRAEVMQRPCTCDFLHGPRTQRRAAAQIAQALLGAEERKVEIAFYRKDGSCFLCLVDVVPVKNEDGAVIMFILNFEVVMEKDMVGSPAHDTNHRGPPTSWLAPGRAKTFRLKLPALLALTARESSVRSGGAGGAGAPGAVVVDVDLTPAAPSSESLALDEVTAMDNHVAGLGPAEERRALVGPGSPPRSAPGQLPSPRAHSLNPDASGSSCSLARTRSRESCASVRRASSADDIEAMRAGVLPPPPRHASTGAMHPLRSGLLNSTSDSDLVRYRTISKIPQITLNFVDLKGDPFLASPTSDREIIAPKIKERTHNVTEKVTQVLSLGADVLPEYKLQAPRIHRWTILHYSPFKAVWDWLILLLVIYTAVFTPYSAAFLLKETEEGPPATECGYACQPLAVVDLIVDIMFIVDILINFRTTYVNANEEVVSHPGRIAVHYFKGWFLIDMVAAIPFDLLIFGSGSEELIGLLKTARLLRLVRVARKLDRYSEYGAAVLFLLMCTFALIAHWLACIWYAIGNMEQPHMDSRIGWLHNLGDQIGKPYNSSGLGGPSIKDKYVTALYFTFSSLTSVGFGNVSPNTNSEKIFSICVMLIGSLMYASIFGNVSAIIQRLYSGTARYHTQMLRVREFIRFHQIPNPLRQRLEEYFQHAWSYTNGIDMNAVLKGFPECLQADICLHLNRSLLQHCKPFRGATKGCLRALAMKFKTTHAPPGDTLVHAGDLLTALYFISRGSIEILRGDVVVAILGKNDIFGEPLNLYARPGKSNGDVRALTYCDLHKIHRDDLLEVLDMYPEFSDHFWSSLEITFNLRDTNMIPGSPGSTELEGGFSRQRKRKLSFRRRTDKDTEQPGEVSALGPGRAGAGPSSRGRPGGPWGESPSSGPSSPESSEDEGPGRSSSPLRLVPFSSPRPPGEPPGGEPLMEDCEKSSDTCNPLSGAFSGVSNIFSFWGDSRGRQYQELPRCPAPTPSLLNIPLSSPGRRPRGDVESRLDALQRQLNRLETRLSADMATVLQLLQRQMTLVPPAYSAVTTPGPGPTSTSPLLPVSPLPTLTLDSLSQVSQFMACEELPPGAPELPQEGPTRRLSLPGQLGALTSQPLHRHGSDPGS

Compound	MIC [2] [mg/L]	IC50 [5] [mg/L]	selectivity ratio [7]	further results
COC(=O)NC(=O)c1ccsc1NC(=O)c1ccc(S(=O)(=O)N2CCC(OC)CC2)cc1	0.03 (≈ 0.0623 µM)	18 (≈ 37.4 µM)	601	IC50 [1]: 54.9 mg/L (≈ 114 µM); MIC [3]: 0.44 mg/L (≈ 0.914 µM); MIC [4]: 0.25 mg/L (≈ 0.519 µM); IC50 [6]: 8.9 µM; IC50 [8]: 46.1 mg/L (≈ 95.7 µM)
CCCOC(=O)NC(=O)c1ccsc1NC(=O)c1ccc(S(=O)(=O)N2CCCCC2)cc1	0.051 (≈ 0.106 µM)	56.6 (≈ 118 µM)	1110	
O=C(NC(=O)c1ccsc1NC(=O)c1ccc(S(=O)(=O)N2CCOCC2)cc1)OCC(F)(F)F	30.4 (≈ 58.4 µM)			
CCOC(=O)NC(=O)c1ccsc1NC(=O)c1ccc(S(=O)(=O)N2CCC(OC)CC2)cc1	0.03 (≈ 0.0605 µM)	21 (≈ 42.4 µM)	701	
O=C(Nc1sccc1C(=O)Nc1ccccn1)c1ccc(S(=O)(=O)N2CCCCC2)cc1	29.6 (≈ 62.9 µM)			
CCOC(=O)NC(=O)c1ccsc1NC(=O)c1ccc(S(=O)(=O)Nc2cccc(F)c2)cc1	1.14 (≈ 2.32 µM)			
CCOC(=O)NC(=O)c1ccsc1NC(=O)c1ccc(S(=O)(=O)Nc2ccccn2)cc1	1.55 (≈ 3.27 µM)			
CCOC(=O)NC(=O)c1ccsc1NC(=O)c1ccc(S(=O)(=O)Nc2ccc(F)cc2)cc1	0.98 (≈ 1.99 µM)	20.5 (≈ 41.8 µM)	21	
CCOC(=O)NC(=O)c1ccsc1NC(=O)c1ccc(S(=O)(=O)Nc2nccs2)cc1	7.64 (≈ 15.9 µM)			
CCOC(=O)NC(=O)c1ccsc1NC(=O)c1ccc(S(=O)(=O)Nc2ccc(C)cc2)cc1	3.56 (≈ 7.3 µM)			
COC(=O)NC(=O)c1ccsc1NC(=O)c1ccc(S(=O)(=O)N2CCCCC2)cc1	0.24 (≈ 0.532 µM)	3.62 (≈ 8.02 µM)	15	IC50 [1]: 36.9 mg/L (≈ 81.7 µM); remaining at 1 µM [9]: 1%; IC50 [10]: 0.221 µM; MIC [3]: 0.51 mg/L (≈ 1.13 µM); half-life at 1 µM [11]: 14 min; MIC [4]: 0.48 mg/L (≈ 1.06 µM); IC50 [6]: 3.3 µM; remaining at 1 µM [12]: 22.7%; half-life at 1 µM [13]: 4.6 min; IC50 [8]: 36.8 mg/L (≈ 81.5 µM)
CCOC(=O)NC(=O)c1ccsc1NC(=O)c1ccc(S(=O)(=O)Nc2ccccc2)cc1	0.7 (≈ 1.48 µM)	14.5 (≈ 30.6 µM)	21	
CCCOC(=O)NC(=O)c1ccsc1NC(=O)c1ccc(S(=O)(=O)N2CCOCC2)cc1	2.45 (≈ 5.09 µM)			
CCOC(=O)NC(=O)c1ccsc1NC(=O)c1ccc(S(=O)(=O)Nc2ccc(OC)cc2)cc1	3.64 (≈ 7.23 µM)			
COC(=O)NC(=O)c1ccsc1NC(=O)c1ccc(C(=O)N2CCCCC2)cc1	0.19 (≈ 0.457 µM)	> 64	> 337	
CC(C)OC(=O)NC(=O)c1ccsc1NC(=O)c1ccc(S(=O)(=O)N2CCOCC2)cc1	0.45 (≈ 0.934 µM)	13.1 (≈ 27.3 µM)	29	
COC(=O)NC(=O)c1ccsc1NC(=O)c1ccc(S(=O)(=O)N2CCC(=O)CC2)cc1	3.52 (≈ 7.56 µM)			
CO[C@H]1/C=C/O[C@@]2(C)Oc3c(C)c(O)c4c(O)c(c(/C=N/N5CCN(C)CC5)c(O)c4c3C2=O)NC(=O)/C(C)=C\C=C\[C@H](C)[C@H](O)[C@@H](C)[C@@H](O)[C@@H](C)[C@H](OC(C)=O)[C@@H]1C [RIFAMPIN]	0.015 (≈ 0.0182 µM)			Activity [14]: 1.03 deltalog10CFU; MIC [3]: 9.24 mg/L (≈ 11.2 µM); MIC [4]: > 10 mg/L
COC(=O)NC(=O)c1ccsc1NC(=O)c1ccc(S(=O)(=O)N2CCC2)cc1	0.13 (≈ 0.307 µM)	17.5 (≈ 41.3 µM)	134	
COC(=O)NC(=O)c1ccsc1NC(=O)c1ccc(S(=O)(=O)NC23CC4CC(CC(C4)C2)C3)cc1	1.96 (≈ 3.79 µM)			

Compound	MIC [2] [mg/L]	IC50 [5] [mg/L]	selectivity ratio [7]	further results
CCOC(=O)NC(=O)c1ccsc1NC(=O)c1ccc(S(=O)(=O)N2CCC2)cc1	0.049 (≈ 0.112 µM)	> 64	> 1310	MIC [3]: 0.062 mg/L (≈ 0.142 µM); MIC [4]: 0.06 mg/L (≈ 0.137 µM)
COC(=O)NC(=O)c1ccsc1NC(=O)c1ccc(S(=O)(=O)N(C)C)cc1	1.19 (≈ 2.89 µM)	16.2 (≈ 39.3 µM)	14	
COC(=O)NC(=O)c1ccsc1NC(=O)c1ccc(S(=O)(=O)N2CCCCCC2)cc1	0.22 (≈ 0.473 µM)	9.13 (≈ 19.6 µM)	42	
CCOC(=O)NC(=O)c1ccsc1NC(=O)c1ccc(S(=O)(=O)N2CCCCC2)cc1	0.03 (≈ 0.0644 µM)	18.6 (≈ 39.9 µM)	619	IC50 [1]: 34.3 mg/L (≈ 73.7 µM); remaining at 1 µM [9]: 49.8%; MIC [3]: < 0.016 mg/L; half-life at 1 µM [11]: 50.6 min; MIC [4]: < 0.016 mg/L; remaining at 1 µM [12]: 66.3%; half-life at 1 µM [13]: 29.9 min; IC50 [8]: 38.8 mg/L (≈ 83.3 µM)
CCOC(=O)NC(=O)c1ccsc1NC(=O)c1ccc(S(=O)(=O)Nc2ccc(OC(F)(F)F)cc2)cc1	26.3 (≈ 47.2 µM)			
CCOC(=O)NC(=O)c1ccsc1NC(=O)c1ccc(S(=O)(=O)Nc2ccc([N+](=O)[O-])cc2)cc1	3.61 (≈ 6.96 µM)			
COC(=O)NC(=O)c1ccsc1NC(=O)c1ccc(S(=O)(=O)N2CCC(O)CC2)cc1	3.67 (≈ 7.85 µM)			
COC(=O)NC(=O)c1ccsc1NC(=O)c1ccc(S(=O)(=O)N2CCC(C)CC2)cc1	0.23 (≈ 0.494 µM)	9.13 (≈ 19.6 µM)	40	
CN[C@@H]1[C@H](O[C@H]2[C@H](O[C@H]3[C@H](O)[C@@H](O)[C@H](N=C(N)N)[C@@H](O)[C@@H]3N=C(N)N)O[C@@H](C)[C@]2(O)C=O)O[C@@H](CO)[C@H](O)[C@H]1O [STREPTOMYCIN]	0.49 (≈ 0.843 µM)			MIC [3]: > 2 mg/L; MIC [4]: > 2 mg/L
CCCCNS(=O)(=O)c1ccc(C(=O)Nc2sccc2C(=O)NC(=O)OC)cc1	0.28 (≈ 0.637 µM)	29.5 (≈ 67.1 µM)	105	
CCN(C)S(=O)(=O)c1ccc(C(=O)Nc2sccc2C(=O)NC(=O)OC)cc1	0.49 (≈ 1.15 µM)	10.4 (≈ 24.5 µM)	21	
Cc1ccnc(NC(=O)c2ccsc2NC(=O)c2ccc(S(=O)(=O)N3CCOCC3)cc2)n1	0.87 (≈ 1.78 µM)	42.7 (≈ 87.6 µM)	49	
COC(=O)NC(=O)c1ccsc1NC(=O)c1ccc(S(=O)(=O)N2CCCC2)cc1	0.1 (≈ 0.229 µM)	39.4 (≈ 90.2 µM)	395	
CCOC(=O)NC(=O)c1ccsc1NC(=O)c1ccc(S(=O)(=O)Nc2ccc(Br)cc2)cc1	2.79 (≈ 5.05 µM)			
O=C(NC(=O)c1ccsc1NC(=O)c1ccc(S(=O)(=O)N2CCCCC2)cc1)OCC(F)(F)F	29.7 (≈ 57.2 µM)			
C[C@H]1COc2c(N3CCN(C)CC3)c(F)cc3c(=O)c(C(=O)O)cn1c23.C[C@H]1COc2c(N3CCN(C)CC3)c(F)cc3c(=O)c(C(=O)O)cn1c23.O [LEVOFLOXACIN]	0.33			MIC [3]: 1.87 mg/L; MIC [4]: 1.94 mg/L
COC(=O)NC(=O)c1ccsc1NC(=O)c1ccc(S(=O)(=O)NC2CCCCC2)cc1	0.92 (≈ 1.98 µM)	> 64	> 70	
COC(=O)NC(=O)c1ccsc1NC(=O)c1ccc(S(=O)(=O)N2CCC(c3ccccc3)CC2)cc1	> 32			
CCOC(=O)NC(=O)c1ccsc1NC(=O)c1ccc(S(=O)(=O)N2CCCCCC2)cc1	0.024 (≈ 0.05 µM)	3.42 (≈ 7.13 µM)	143	
Cc1ccnc(NC(=O)c2ccsc2NC(=O)c2ccc(S(=O)(=O)N3CCCCC3)cc2)n1	0.24 (≈ 0.494 µM)	32.8 (≈ 67.5 µM)	137	remaining at 1 µM [9]: 41.2%; half-life at 1 µM [11]: 7.9 min; IC50 [6]: 1.7 µM; remaining at 1 µM [12]: 7.3%; half-life at 1 µM [13]: 23.4 min
